According to ChEMBL document CHEMBL1132270, “Synthesis and structure-activity relationships of a new model of arylpiperazines. 4. 1-[omega-(4-Arylpiperazin-1-yl)alkyl]-3-(diphenylmethylene) - 2, 5-pyrrolidinediones and -3-(9H-fluoren-9-ylidene)-2, 5-pyrrolidinediones: study of the steric requirements of the terminal amide fragment on 5-HT1A …” (J Med Chem, 1999):

Tests used:
[1] = biological target: T1, Adrenergic receptor alpha-1 (Rattus norvegicus, UniProt P15823+P23944+P43140); assay: In vitro binding affinity was evaluated on alpha-1 adrenergic receptor from rat cerebral cortex by using [3H]prazosin as radioligand; assay type: tissue-based
T1 sequence (P15823 whole entry): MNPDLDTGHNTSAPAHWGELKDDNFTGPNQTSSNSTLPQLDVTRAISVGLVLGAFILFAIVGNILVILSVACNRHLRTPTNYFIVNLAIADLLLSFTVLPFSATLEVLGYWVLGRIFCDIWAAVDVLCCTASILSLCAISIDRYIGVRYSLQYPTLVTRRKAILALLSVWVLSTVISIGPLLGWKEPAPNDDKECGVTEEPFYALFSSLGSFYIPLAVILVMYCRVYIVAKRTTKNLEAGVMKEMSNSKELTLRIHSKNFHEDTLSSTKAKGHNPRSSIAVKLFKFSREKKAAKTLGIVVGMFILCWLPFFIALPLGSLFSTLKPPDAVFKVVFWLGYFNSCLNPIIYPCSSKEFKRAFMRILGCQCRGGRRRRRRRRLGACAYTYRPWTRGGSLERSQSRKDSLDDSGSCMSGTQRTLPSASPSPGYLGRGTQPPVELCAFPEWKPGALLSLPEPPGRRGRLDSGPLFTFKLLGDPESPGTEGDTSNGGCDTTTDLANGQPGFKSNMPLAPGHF
T1 sequence (P23944 whole entry): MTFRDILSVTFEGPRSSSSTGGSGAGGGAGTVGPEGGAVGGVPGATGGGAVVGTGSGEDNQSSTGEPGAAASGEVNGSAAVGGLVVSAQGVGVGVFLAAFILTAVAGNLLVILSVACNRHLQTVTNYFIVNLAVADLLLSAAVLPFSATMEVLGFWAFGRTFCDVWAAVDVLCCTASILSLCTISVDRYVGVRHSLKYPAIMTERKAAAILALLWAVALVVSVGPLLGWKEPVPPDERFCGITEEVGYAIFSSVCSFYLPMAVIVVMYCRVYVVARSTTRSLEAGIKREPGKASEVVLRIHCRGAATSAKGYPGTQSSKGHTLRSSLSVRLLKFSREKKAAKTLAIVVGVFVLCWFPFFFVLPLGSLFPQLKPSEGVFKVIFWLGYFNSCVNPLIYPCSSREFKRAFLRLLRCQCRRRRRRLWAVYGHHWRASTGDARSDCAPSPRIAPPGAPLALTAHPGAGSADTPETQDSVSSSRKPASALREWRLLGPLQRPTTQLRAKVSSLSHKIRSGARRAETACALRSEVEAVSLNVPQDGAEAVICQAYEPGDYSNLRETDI
T1 sequence (P43140 whole entry): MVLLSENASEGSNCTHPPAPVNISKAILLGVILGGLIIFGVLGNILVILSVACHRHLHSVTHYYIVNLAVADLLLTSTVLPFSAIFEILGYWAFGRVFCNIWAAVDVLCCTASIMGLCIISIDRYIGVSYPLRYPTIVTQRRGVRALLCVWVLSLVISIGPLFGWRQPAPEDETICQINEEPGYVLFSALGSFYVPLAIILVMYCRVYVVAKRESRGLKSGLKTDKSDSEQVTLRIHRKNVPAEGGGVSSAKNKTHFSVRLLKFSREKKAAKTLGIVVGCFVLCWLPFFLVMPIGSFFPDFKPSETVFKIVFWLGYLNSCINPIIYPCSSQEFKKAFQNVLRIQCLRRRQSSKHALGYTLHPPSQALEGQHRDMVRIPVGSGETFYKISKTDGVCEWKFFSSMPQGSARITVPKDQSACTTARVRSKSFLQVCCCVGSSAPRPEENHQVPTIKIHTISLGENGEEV
How it was run: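 Nonspecific: 10 μM phentolamine. Filter-bound radioactivity by scintillation; IC50 from competition curves, Ki by Cheng–Prusoff; mean ± SEM of 2–4 triplicate experiments.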

[2] = biological target: D(2) dopamine receptor (Rattus norvegicus, UniProt P61169); assay: In vitro binding affinity towards Dopamine receptor D2 of rat striatal membranes using [3H]- raclopride
D(2) dopamine receptor, sequence (P61169 whole entry): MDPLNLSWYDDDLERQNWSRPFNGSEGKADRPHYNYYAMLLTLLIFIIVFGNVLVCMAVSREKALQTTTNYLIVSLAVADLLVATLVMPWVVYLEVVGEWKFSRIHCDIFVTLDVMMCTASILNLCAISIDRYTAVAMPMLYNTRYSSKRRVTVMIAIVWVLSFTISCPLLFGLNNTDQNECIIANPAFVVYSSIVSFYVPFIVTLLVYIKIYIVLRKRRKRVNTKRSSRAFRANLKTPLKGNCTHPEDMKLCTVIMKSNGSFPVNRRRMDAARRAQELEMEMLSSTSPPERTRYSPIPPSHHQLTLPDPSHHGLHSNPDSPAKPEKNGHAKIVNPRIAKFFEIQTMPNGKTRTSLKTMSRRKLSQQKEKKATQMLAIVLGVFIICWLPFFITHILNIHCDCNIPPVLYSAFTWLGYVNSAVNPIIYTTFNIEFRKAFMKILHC
How it was run: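 Male Sprague–Dawley rat (180–200 g) striatal membranes (125–150 μg protein) incubated 60 min at 25 °C with 0.8 nM [3H]raclopride in 50 mM Tris-HCl pH 7.4 with 120 mM NaCl, 5 mM KCl, 2 mM CaCl2, 1 mM MgCl2, 0.1% ascorbic acid. Nonspecific: 1 μM (+)-butaclamol. Filtration, scintillation counting; IC50 fitted, Ki by Cheng–Prusoff; mean ± SEM of 2–4 triplicate experiments.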

[3] = biological target: T2, 5-hydroxytryptamine receptor 1A (Rattus norvegicus, UniProt P19327); assay: Binding affinity at 5-hydroxytryptamine 1A (5-HT1A) receptor in rat cerebral cortex using [3H]8-OH-DPAT as radioligand; assay type: tissue-based
T2 sequence (P19327 whole entry): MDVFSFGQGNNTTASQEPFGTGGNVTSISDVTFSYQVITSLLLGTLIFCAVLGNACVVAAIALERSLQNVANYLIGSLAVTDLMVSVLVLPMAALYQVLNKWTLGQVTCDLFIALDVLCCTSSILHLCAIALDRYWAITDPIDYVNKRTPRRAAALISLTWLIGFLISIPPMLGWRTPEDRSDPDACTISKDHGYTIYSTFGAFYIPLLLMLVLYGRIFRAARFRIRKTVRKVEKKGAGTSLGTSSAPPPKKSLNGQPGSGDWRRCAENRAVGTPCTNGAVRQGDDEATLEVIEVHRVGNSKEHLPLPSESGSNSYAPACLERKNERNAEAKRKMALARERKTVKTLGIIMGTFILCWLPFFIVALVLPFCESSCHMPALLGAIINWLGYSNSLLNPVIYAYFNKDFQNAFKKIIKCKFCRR

Ki [1] | Ki [2] | Ki [3] | Compound
161 nM | > 1000 nM | 37 nM | COc1ccccc1N1CCN(CCCN2C(=O)CC(=C3c4ccccc4-c4ccccc43)C2=O)CC1
> 1000 nM | > 10000 nM | 201 nM | O=C1CC(=C2c3ccccc3-c3ccccc32)C(=O)N1CN1CCN(c2ccccc2)CC1
 |  | 237 nM | COc1ccccc1N1CCN(C/C=C\CN2C(=O)CC(=C(c3ccccc3)c3ccccc3)C2=O)CC1
60 nM | 397 nM | 14 nM | O=C1CC(=C2c3ccccc3-c3ccccc32)C(=O)N1CCCCN1CCN(c2ccccc2)CC1
196 nM | > 10000 nM | > 10000 nM | O=C1CC(=C2c3ccccc3-c3ccccc32)C(=O)N1CCN1CCN(c2ccccc2)CC1
57 nM | > 10000 nM | > 10000 nM | COc1ccccc1N1CCN(CCN2C(=O)CC(=C3c4ccccc4-c4ccccc43)C2=O)CC1
791 nM | > 10000 nM | 114 nM | O=C1CC(=C2c3ccccc3-c3ccccc32)C(=O)N1CN1CCN(c2cccc(C(F)(F)F)c2)CC1
316 nM | > 10000 nM | 42 nM | O=C1CC(=C2c3ccccc3-c3ccccc32)C(=O)N1CN1CCN(c2cccc(Cl)c2)CC1
> 10000 nM | > 10000 nM | > 10000 nM | O=C1CC(=C2c3ccccc3-c3ccccc32)C(=O)N1CCN1CCN(c2cccc(Cl)c2)CC1
 |  | 6.6 nM | COc1ccccc1N1CCN(CC#CCN2C(=O)CC(=C(c3ccccc3)c3ccccc3)C2=O)CC1
 |  | 27 nM | COc1ccccc1N1CCN(C/C=C/CN2C(=O)CC(=C(c3ccccc3)c3ccccc3)C2=O)CC1
10 nM | > 10000 nM | 9 nM | COc1ccccc1N1CCN(CCCCN2C(=O)CC(=C3c4ccccc4-c4ccccc43)C2=O)CC1
> 1000 nM | > 10000 nM | 61 nM | COc1ccccc1N1CCN(CN2C(=O)CC(=C3c4ccccc4-c4ccccc43)C2=O)CC1
249 nM | > 1000 nM | 72 nM | O=C1CC(=C2c3ccccc3-c3ccccc32)C(=O)N1CCCCN1CCN(c2cccc(Cl)c2)CC1

The next lines start with the molecule.

Compound | Ki [1] | Ki [2] | Ki [3]
O=C1CC(=C2c3ccccc3-c3ccccc32)C(=O)N1CCCN1CCN(c2ccccc2)CC1 | 646 nM | > 1000 nM | > 1000 nM
O=C1CC(=C2c3ccccc3-c3ccccc32)C(=O)N1CCCCN1CCN(c2ccc(F)cc2)CC1 | 266 nM | > 10000 nM | > 10000 nM
O=C1CC(=C2c3ccccc3-c3ccccc32)C(=O)N1CCCCN1CCN(c2cccc(C(F)(F)F)c2)CC1 | > 10000 nM | > 1000 nM | > 1000 nM
O=C1CC(=C2c3ccccc3-c3ccccc32)C(=O)N1CCN1CCN(c2cccc(C(F)(F)F)c2)CC1 | > 10000 nM | > 10000 nM | > 10000 nM
O=C1CC(=C(c2ccccc2)c2ccccc2)C(=O)N1CCCCN1CCN(c2ccc(F)cc2)CC1 | 51 nM |  | 
O=C1CC(=C2c3ccccc3-c3ccccc32)C(=O)N1CCCN1CCN(c2cccc(C(F)(F)F)c2)CC1 | > 10000 nM | > 10000 nM | > 1000 nM
O=C1CC(=C2c3ccccc3-c3ccccc32)C(=O)N1CN1CCN(c2ccc(F)cc2)CC1 | > 1000 nM | > 10000 nM | > 1000 nM
O=C1CC(=C2c3ccccc3-c3ccccc32)C(=O)N1CCCN1CCN(c2ccc(F)cc2)CC1 | 61 nM | > 10000 nM | > 10000 nM
O=C1CC(=C2c3ccccc3-c3ccccc32)C(=O)N1CCCN1CCN(c2cccc(Cl)c2)CC1 | > 10000 nM | > 10000 nM | > 1000 nM
O=C1CC(=C(c2ccccc2)c2ccccc2)C(=O)N1CCCCN1CCN(c2cccc(C(F)(F)F)c2)CC1 |  |  | 15 nM
O=C1CC(=C2c3ccccc3-c3ccccc32)C(=O)N1CCN1CCN(c2ccc(F)cc2)CC1 | 56 nM | > 10000 nM | > 10000 nM
